Bioassay records as filed in PubChem.
Most compounds without a hit are left out; they make up all but 5.1% or so of the library.
STAT3 inh-1: STAT3 signaling inhibition | U3A cells, IL-6 STAT3-luciferase reporter, luminescence; host cell line lacks STAT1 | inhibition, % at 5.5 µM | actives 0.89% (n = 190,000) | AID 862;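 active means inhibition above the mean inhibition across all screened compounds plus 3 SD, cut at about 44% in these data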;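 further: 0% = DMSO only wells and 100% = 100 µM nifuroxazide control wells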
STAT1 act: increases IFN-gamma driven STAT1 reporter signal. NIH 3T3 STAT1-luciferase reporter, luminescence; 100% = IFN-gamma alone, no compound. activation (% of control), % at 5.5 µM. actives 2.6% (n = 200,000);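 active means activation above the screen-wide mean activation plus 3 SD, cut at about 130% in these data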;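 further: raw ratio to IFN-gamma control signal so 100% means no change and 0% no light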
APP 5'UTR act: activates APP 5'UTR luciferase reporter | activation, % at 2 µM | actives 1% (n = 190,000) | SH-SY5Y APP 5'UTR luciferase reporter, luminescence; zero percent = DMSO vehicle wells;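 active means activation above a set limit, based on mean plus 3 SD of controls, cut at about 140% in these data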
STAT1 inh: inhibitors of IFN-gamma induced STAT1 signaling; NIH 3T3 STAT1-luciferase reporter, luminescence; inhibition, % at 5.5 µM; actives 0.35% (n = 200,000);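 active means inhibition above a set limit, the mean inhibition across all tested compounds plus 3 SD, cut at about 34% in these data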;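 further: 0% = IFN-gamma with DMSO and 100% = IFN-gamma with 300 µM nifuroxazide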
NF-kB expr up: compounds increasing NF-kB expression in human neuronal cells. fold change at 12.5 µM. actives 1.6% (n = 190,000). NF-kB reporter expression; stronger effect = higher value. AID 1239; in the data active means fold change above about 3.3
STAT3 act: activators of IL-6 induced STAT3 signaling. AID 871. actives 0.91% (n = 190,000). U3A cells, IL-6 STAT3-luciferase reporter, luminescence; 100% = signal with IL-6 EC80 alone. activation (% of control), % at 5.6 µM;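 active means activation above the screen-wide mean of compound activation plus 3 SD, cut at about 130% in these data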;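 further: 0% = background luminescence of wells with medium and substrate only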
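Material: STAT3-luciferase reporter U3A cells. Controls: IL-6-treated wells, 100% activation. Read-out: % activation versus median of IL-6-stimulated wells. Probe or stimulus: IL-6 stimulus at 33 ng/mL final. Timing: compound 1 h, then IL-6 6 h at 37 °C. Signal: reporter luminescence signal.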
STAT3 inh-2: STAT3 inhibition, confirmation assay; AID 1265; shares compounds with STAT3 inh-1; inhibition, % at 5.7 µM; actives 45% (n = 1,200); U3A cells, IL-6 STAT3 luciferase reporter, luminescence; cell line lacks STAT1;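 active means inhibition above the hit cutoff computed for the primary STAT3 screen, cut at about 44% in these data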;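 further: 0% = IL-6 plus DMSO and 100% = IL-6 plus nifuroxazide control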
NFkB inh STAT3ct: counter-screen for STAT3 inhibitors: NF-kappaB inhibition; actives 36% (n = 1,200); shares compounds with STAT3 inh-1; HEK293T NF-kB luciferase reporter, TNF-alpha induced; AID 1308; inhibition, % at 5.7 µM;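 active means inhibition above the mean of solvent-only control wells plus 3 SD, cutoff set per campaign, cut at about 13% in these data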;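 further: 0% = TNF-alpha with DMSO and 100% = TNF-alpha with MG high control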
STAT1 inh 2: STAT1 inhibition in STAT3 inhibitor counter-screen. shares compounds with STAT3 inh-1. NIH 3T3 STAT1-luciferase reporter, IFN-gamma induced, luminescence. inhibition, % at 5.7 µM. actives 27% (n = 1,200);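 active means inhibition above the mean plus 3 SD of solvent-only control wells, limit set per screening run, cut at about 16% in these data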;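 further: 0% = DMSO with IFN-gamma and 100% = nifuroxazide control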
* = called active by the depositor; · = no result shown.

SMILES | STAT3 inh-1 | STAT1 act | APP 5'UTR act | STAT1 inh | NF-kB expr up | STAT3 act | STAT3 inh-2 | NFkB inh STAT3ct | STAT1 inh 2
Cc1ccc(C(=O)C[n+]2cc(-c3ccc(C)cc3)n3c2CCCCC3)cc1 | 71* | 75 | 4 | 28 | 1.1 | 46 | 60* | -1 | 27*
NC(=O)COC(=O)CSc1cccc2cccc(Cl)c12 | 4 | 103 | -6 | -4 | 0.91 | 103 | · | · | ·
CSc1ccccc1NC(=O)N1CCCC(C(=O)c2ccc3c(c2)OCO3)C1 (stereo not given) | 7 | 92 | 7 | 8 | 1.4 | 98 | · | · | ·
Cc1nc2ccc(NC(=O)c3cccs3)cc2c(=O)n1Cc1ccc(Cl)cc1 | 51* | 97 | -19 | 2 | 0.51 | 60 | 43 | 6 | -6
COc1cc(/C=N/Nc2ccccc2)ccc1OC(=O)c1cccs1 | -18 | 99 | 5 | 1 | 1.6 | 111 | · | · | ·
O=C(NCc1ccc(F)cc1)C1CCC(=O)N1C1CCCCC1 (stereo not given) | 45* | 100 | 5 | 0 | 1.2 | 68 | 8 | -7 | -7
CNc1ccccc1C(C)(C)c1cc(-c2ccc(F)cc2)no1 | 46* | 102 | 13 | -2 | 0.91 | 62 | 51* | 11 | 2
Cc1cc(F)ccc1NCC(=O)Nc1ccccc1Br | -5 | 110 | 0 | -11 | 1.3 | 104 | · | · | ·
COc1ccc(COc2ccsc2C(=O)Nc2ccc(Cl)c(Cl)c2)cc1 | 6 | 93 | 5 | 8 | 1.1 | 103 | · | · | ·
CCOC(=O)c1c(C)c(C(=O)Nc2ccc3c(c2)OCCO3)c(C)n1C | 6 | 111 | -7 | -11 | 1 | 100 | · | · | ·
O=C(c1cc(-c2ccc(Cl)cc2Cl)on1)N1CCOCC1 | 50* | 99 | 196* | 2 | 1.7 | 60 | 22 | -11 | -89
CCCCCCSc1nsc(NC(=O)CC(C)C)n1 | 9 | 107 | 42 | -8 | 1.4 | 96 | · | · | ·
Clc1ccc2ncc(-c3nnnn3-c3ccccc3)c(-c3ccccc3)c2c1 | 61* | 95 | 11 | 5 | 0.62 | 54 | 44* | 11 | 2
O=C(Nc1nc(-c2ccc(S(=O)(=O)N3CCCC3)cc2)cs1)c1cccs1 | 47* | 85 | · | 17 | 0.3 | 63 | 41 | 12 | 17*
CCOC(=O)c1ccc(NC(=O)CSc2nc3cccnc3n2C)cc1 | 54* | 92 | 21 | 8 | 0.91 | 59 | 39 | 2 | 12
Clc1ccc(OCCN2CCN(c3ncnc4sccc34)CC2)cc1 | 89* | 74 | -15 | 29 | 0.59 | 30 | 88* | 34* | 23*
COc1cc(-c2nc(CN(C)Cc3nnc(C)o3)c(C)o2)ccc1F | 10 | 103 | -9 | -5 | 1.1 | 95 | · | · | ·
O=S(=O)(NCc1ccncc1)c1ccc(Br)s1 | 83* | 72 | -28 | 31 | 1.4 | 34 | 80* | 27* | 27*
CCCOc1ccc(-c2nnc(-c3cccs3)o2)cc1 | 66* | 117 | 46 | -18 | 5.2* | 46 | 36 | -4 | -68
Nc1cccc(-c2nc3ccccc3s2)c1 | -1 | 147* | 130 | -52 | 5.9* | 104 | · | · | ·
Cc1nn(Cc2ccccc2)c(Cl)c1/C=C/C(=O)OCC(=O)N(C)C1CCS(=O)(=O)C1 (stereo not given) | 8 | 105 | 7 | -4 | 1.3 | 94 | · | · | ·
O=C(Cn1cnc2ccccc21)Nc1ccc(SC(F)F)cc1 | 73* | 79 | -15 | 22 | 1.1 | 40 | 65* | 21* | 16
CCCCS/C(N)=N/N=C/c1cc(C)ccc1O | 1 | 102 | 20 | -2 | 1.6 | 103 | · | · | ·
COC(=O)COc1ccc(S(=O)(=O)NCc2ccncc2)cc1 | 63* | 81 | -9 | 20 | 1 | 49 | 54* | 5 | 19*
O=C(Nc1ccc(S(=O)(=O)N2CCCC2)cc1)c1ccc(CN2CCOCC2)cc1 | 65* | 95 | -6 | 5 | 0.32 | 50 | 52* | 15* | 13
SMILES | STAT3 inh-1 | STAT1 act | APP 5'UTR act | STAT1 inh | NF-kB expr up | STAT3 act | STAT3 inh-2 | NFkB inh STAT3ct | STAT1 inh 2
Cc1cc(NCCCn2ccnc2)n2ncc(-c3ccccc3)c2n1 | 74* | 76 | 102 | 27 | 0.92 | 37 | 21 | 25* | -57
O=C(CCCN1C(=O)S/C(=C\c2ccccc2)C1=O)NNC(=O)c1ccccc1O | 64* | 76 | -63 | 24 | 0.95 | 48 | 56* | 35* | 4
COc1ccc(C(=O)Nc2ccccc2C(=O)N/N=C/c2ccco2)cc1 | 48* | 74 | 17 | 29 | 1.2 | 60 | 2 | 18* | 20*
O=C(/C=C/Nc1ccc(F)cc1)c1cccs1 | 51* | 80 | 160* | 22 | · | 64 | -7 | -12 | -75
O=c1[nH]ncc(N/N=C\c2ccc(O)cc2O)c1Cl | 15 | 101 | -3 | 1 | 1.1 | 91 | · | · | ·
O=C(O)CCCN1C(=O)c2ccc(Oc3cccc([N+](=O)[O-])c3)cc2C1=O | 7 | 95 | 0 | 3 | 1.2 | 99 | · | · | ·
O=C(Nc1ccc(-c2cn3ccsc3n2)cc1)c1ccc(F)c(S(=O)(=O)N2CCOCC2)c1 | 45* | 93 | 12 | 7 | 0.37 | 67 | 35 | 1 | 1
O=C(CN1C(=O)C2(OCCO2)c2ccccc21)c1ccc(Br)cc1 | 9 | 98 | 4 | 2 | 0.83 | 95 | · | · | ·
CN(C(=O)CSc1nc2c(cnn2-c2ccccc2)c(=O)[nH]1)C1CCS(=O)(=O)C1 (stereo not given) | -1 | 101 | 1 | -1 | · | 106 | · | · | ·
COc1cccc(/C=N/N=C(\N)c2nonc2N)c1O | 21 | 124 | 30 | -28 | 1.9 | 85 | · | · | ·
Cc1cc(C(=O)CSc2nc3ccccc3c(=O)n2C)c(C)n1Cc1ccc2c(c1)OCO2 | 58* | 81 | -6 | 21 | 0.89 | 55 | 76* | 28* | 25*
CCOc1ccccc1NC(=O)CSc1nccn1-c1ccccc1 | -1 | 103 | 5 | -4 | 0.82 | 107 | · | · | ·
Cn1cc(C(=O)NCc2ccc(F)cc2)cn1 | 8 | 98 | -6 | 4 | 1.2 | 98 | · | · | ·
N#Cc1c(/N=C/C=C/c2ccccc2)sc2c1CCCC2 | 13 | 92 | 5 | 9 | 1 | 94 | · | · | ·
Cc1ccc(NC(=S)NNS(=O)(=O)c2ccc3ccccc3c2)cc1Cl | 20 | 93 | -11 | 6 | · | 87 | · | · | ·
